{"data": "Measured values pooled from the literature", "target": "Calcium/calmodulin-dependent protein kinase type II subunit beta (CAMK2B, Homo sapiens, UniProt Q13554)", "note": "Compare with care: the assays were run in different laboratories."}
{"Compound": "FC(F)(F)Oc1cccc(-c2cnc3ccc(-c4ccncc4)nn23)c1", "read-out": "cell-free assay", "method": "competition with immobilised ligand", "tested at": "5 µM", "remaining binding": "47%"}
{"Compound": "CC1CCCN1c1nccc(-c2cnn3ncccc23)n1 (stereo not drawn)", "read-out": "binding", "tested at": "1 µM", "remaining binding": "98%"}
{"Compound": "C[C@@H](c1cccc(C#N)c1)n1cc(Cl)cc(C(N)=O)c1=N", "read-out": "cell-free assay", "method": "competition with immobilised ligand", "tested at": "1 µM", "remaining binding": "100%"}
{"Compound": "Nc1ncc2c(n1)-c1c([nH]c3ccc(C#CC4CC4)cc13)CCCC2", "read-out": "binding", "method": "competition with immobilised ligand", "tested at": "1 µM", "remaining binding": "100%"}
{"Compound": "N[C@@H]1CCN(c2nccc(-c3cnn4ncccc34)n2)C1", "read-out": "binding", "tested at": "1 µM", "remaining binding": "100%"}
{"Compound": "c1ccc(N2CCN(Cc3nc4ccccc4[nH]3)CC2)nc1", "read-out": "cell-free assay", "method": "competition with immobilised ligand", "tested at": "1 µM", "remaining binding": "100%"}
{"Compound": "O=C(Nc1c[nH]nc1C(=O)NC1CCNCC1)c1cc(F)cc(F)c1", "read-out": "binding", "method": "competition with immobilised ligand", "tested at": "1 µM", "remaining binding": "100%"}
{"Compound": "C[C@H](c1ccnc(Nc2nc3ccc(-c4cc(N(C)C)ncn4)cc3[nH]2)c1)N1CCN(C(=O)CC(F)(F)F)CC1", "read-out": "cell-free assay", "method": "competition with immobilised ligand", "tested at": "0.1 µM", "remaining binding": "92%"}
{"Compound": "CN(c1nccc(-c2cnn3ncccc23)n1)C1CC1", "read-out": "binding", "tested at": "1 µM", "remaining binding": "84%"}
{"Compound": "O=C(O)[C@@H]1[C@@H](Cn2nnc3ccccc3c2=O)CC[C@H]1C(=O)c1ccc(OCCC2CCOCC2)cc1", "read-out": "cell-free assay", "method": "competition with immobilised ligand", "tested at": "1 µM", "remaining binding": "100%"}
{"Compound": "CN(C)c1ncc(F)c(-c2cnn3ncccc23)n1", "read-out": "binding", "tested at": "1 µM", "remaining binding": "65%"}
{"Compound": "FC(F)(F)c1ccc2c(c1)nc(-c1cccnc1)n2C1CC1", "read-out": "cell-free assay", "method": "competition with immobilised ligand", "tested at": "1 µM", "remaining binding": "100%"}
{"Compound": "c1cnn2ncc(-c3ccnc(N4CCC45COC5)n3)c2c1", "read-out": "binding", "tested at": "1 µM", "remaining binding": "66%"}
{"Compound": "CS(=O)(=O)NCC[C@H](NC(=O)c1cncc2c1cnn2-c1ccc(F)cc1)c1ccnc(S(C)(=O)=O)c1", "read-out": "cell-free assay", "method": "competition with immobilised ligand", "tested at": "1 µM", "remaining binding": "100%"}
{"Compound": "Cc1cnc(Nc2ccc(C(=O)N3CCC(N4CCCC4)CC3)cc2)nc1-c1cc2ccccc2s1", "read-out": "binding", "method": "competition with immobilised ligand", "tested at": "1 µM", "remaining binding": "90%"}
{"Compound": "COc1cnc(Nc2cccc(S(N)(=O)=O)c2)nc1N1CCN(c2ccccc2)C(=O)C1", "read-out": "binding", "method": "competition with immobilised ligand", "tested at": "1 µM", "remaining binding": "100%"}
{"Compound": "O=C(NCCCN1CCOCC1)c1ccc(Nc2ncc(Cl)c(-c3ccc(Cl)s3)n2)cc1", "read-out": "binding", "method": "competition with immobilised ligand", "tested at": "1 µM", "remaining binding": "79%"}
{"Compound": "COc1cnc(Nc2cccc(S(N)(=O)=O)c2)nc1N1CCN(c2ccccc2)CC1", "read-out": "binding", "method": "competition with immobilised ligand", "tested at": "1 µM", "remaining binding": "83%"}
{"Compound": "O=C(NCCCN1CCOCC1)c1ccc(Nc2nccc(-c3cc4ccccc4s3)n2)cc1", "read-out": "binding", "method": "competition with immobilised ligand", "tested at": "1 µM", "remaining binding": "83%"}
{"Compound": "C[C@@H]1CCN(c2nccc(-c3cnn4ncccc34)n2)C1", "read-out": "binding", "tested at": "1 µM", "remaining binding": "78%"}
{"Compound": "c1cncc(-c2cccc(Nc3nccc(NC4CCCCC4)n3)c2)c1", "read-out": "binding", "method": "competition with immobilised ligand", "tested at": "10 µM", "remaining binding": "94%"}
